Screening results deposited in PubChem BioAssay by SRMLSC.
The entries come from a sample that favours hits as a whole.
H69AR growth 86K – blocks growth of human H69AR lung tumor cells | H69AR lung tumor viability, ATP luminescence, 72 h; active compounds read low | viability, % at 10 µM | 85,000 tested, 6% active;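 active = viability at or below 40%; inactive = viability above 40%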;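 note: multidrug resistant small cell line overexpressing MRP-1 efflux transporter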
HCT116 PTEN-null – PTEN-deleted cell growth suppression; HCT116 PTEN-null viability, CellTiter-Glo, 60 h; active compounds read low; AID 827; viability, % at 10 µM; 140,000 tested, 1.2% active;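 active = viability at or below a set limit, 4 SD under the median of all tested compounds, cut at about 3.7% in these data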;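 note: PTEN knockout HCT116 line with beta catenin targeted HCT116 as companion control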
HUVEC inhibit – inhibitors of human endothelial cell proliferation; viability, % at 10 µM (by protocol); HUVEC proliferation, CellTiter-Glo luminescence, 72 h; active compounds read low; 86,000 tested, 1.1% active;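 active = viability at or below 30%; inactive = viability above 30%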
Fibroblast inh – blocks proliferation of human lung fibroblasts; LL 47 human lung fibroblast viability, ATP luminescence; active compounds read low; viability, % at 10 µM; 85,000 tested, 1.1% active;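 active = viability at or below 50% in the single dose screen; inactive = viability above 50%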;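 note: compound exposure lasted 72 h before the ATP readout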
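Test system: LL 47 human lung fibroblasts; Quantity: 1,150 cells/well; Buffer or medium: IMEM plus 15% FBS; Dosing: tenfold compound dosing solution, DMSO at 0.1%; Timing: overnight cell rest, 72 h compound treatment at 37 °C; Detection: ATP-based CellTiter-Glo luminescent readout; Read-out basis: viability percentage against median untreated-cell control; Controls: cell-only wells, no compound.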
HCT116 bCat-KO – beta-catenin-lacking colon tumor cell growth suppression; HCT116 beta-catenin knockout viability, CellTiter-Glo, 60 h; active compounds read low; viability, % at 10 µM; 140,000 tested, 1.5% active;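 active = viability at or under a set limit, the compound median less 4 SD, cut at about 6% in these data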
Each line names hits and unclear results; the compound was inactive in the other large screens.

COc1ccc(OC)c(-c2cc(C(F)(F)F)c3c(n2)sc2c(O)cc(=O)[nH]c23)c1	none (no result: H69AR growth 86K, HUVEC inhibit, Fibroblast inh)
Cc1cccc(NC(=O)CN2C(=O)COc3ccc(Cl)cc32)c1C	none
COc1cc(NC(=O)c2cccs2)c(C(=O)OCC(=O)NCc2ccccc2)cc1OC	H69AR growth 86K 6.7, HUVEC inhibit 19
Cc1ccc(S(=O)(=O)c2c(C)nn(C(C)(C)C)c2OC(=O)C(C)(C)C)cc1	none
Cc1ccc(S(=O)(=O)c2cc3c(=O)n4cccc(C)c4nc3n(CC3CCCO3)c2=N)cc1 (stereo not given)	H69AR growth 86K 40 (no result: HCT116 PTEN-null, HCT116 bCat-KO)
Cc1ccc(-n2c(C)c3c(C)nnc(C)c3c2C)cc1C	H69AR growth 86K 32, HCT116 bCat-KO 4.0
CC(C)CCn1c(O)c(N=Nc2ccccn2)c2ccccc21	none (no result: H69AR growth 86K, HUVEC inhibit, Fibroblast inh)
COc1cccc(C(=O)N/N=C(/c2ccccc2)c2ccccn2)c1	HCT116 PTEN-null 1.9, HCT116 bCat-KO 5.0 (no result: H69AR growth 86K, HUVEC inhibit, Fibroblast inh)
CCC1(C)Cc2c(sc3nc(NN)n(C)c(=O)c23)CO1 (stereo not given)	H69AR growth 86K 12
CCOC(=O)C(O)(C1C(=O)CC(C)(C)CC1=O)C(F)(F)F (stereo not given)	none
Cc1ccc(SCC(=O)N2CCOCC2)cc1	none (no result: H69AR growth 86K, HUVEC inhibit, Fibroblast inh)
O=C(CSc1nc2ccccc2o1)Nc1nc2ccc(Br)cc2s1	none (no result: H69AR growth 86K, HUVEC inhibit, Fibroblast inh)
COc1ccc2cc(C(c3nnnn3C3CCCC3)N3CCCCCC3)c3nnnn3c2c1 (stereo not given)	HCT116 PTEN-null 2.3
Cc1ccc(N(CC(=O)NCCc2ccc(F)cc2)S(=O)(=O)c2ccc(Cl)c([N+](=O)[O-])c2)c(C)c1	HCT116 PTEN-null 1.4, HCT116 bCat-KO 1.5 (no result: H69AR growth 86K, HUVEC inhibit, Fibroblast inh)
CCOC(=O)Nc1sc2c(c1C#N)CCC(C)C2 (stereo not given)	none
CCNc1ccc(Br)cc(C(=O)/C=C/c2c(Cl)cccc2Cl)c1=O	H69AR growth 86K 2.0, HCT116 PTEN-null 1.5, HUVEC inhibit 7.9, HCT116 bCat-KO 3.5
COc1ccccc1NC(=S)N1CCC(c2nc3cc(C)c(C)cc3[nH]2)CC1	none (no result: H69AR growth 86K, HUVEC inhibit, Fibroblast inh)
O=C(c1cc2nc(-c3ccccc3)cc(-c3ccccc3)n2n1)N1CCN(C(=O)c2ccco2)CC1	H69AR growth 86K 25
Cn1c(-c2cc(Br)ccc2O)n[nH]c1=S	none
CC1CCCCN1S(=O)(=O)c1ccc(NC(=O)CSc2nnnn2C)cc1 (stereo not given)	none
O=C(CSCC(=O)N1CCCCC1)Nc1nc(-c2ccccc2)c(-c2ccccc2)s1	none (no result: H69AR growth 86K, HUVEC inhibit, Fibroblast inh)
CCN1CCN(C(=S)Nc2cccc([N+](=O)[O-])c2)CC1	none (no result: H69AR growth 86K, HUVEC inhibit, Fibroblast inh)
CC(=O)[C@@]1(O)CC[C@H]2[C@@H]3CCC4=CC(=O)CC[C@]4(C)[C@H]3[C@@H](O)C[C@@]21C	none
NC(=O)NC(=O)CSc1nc(-c2ccccc2)c(-c2ccccc2)n1CC1CCCO1 (stereo not given)	H69AR growth 86K 36
CCOc1cc(NC(=O)c2ccco2)c(OCC)cc1NC(=O)CCc1ccc(OC)cc1	H69AR growth 86K 33 (no result: HCT116 PTEN-null, HCT116 bCat-KO)
O=C(c1cn(-c2ccccc2)nc1-c1ccncc1)n1nnc2ccccc21	H69AR growth 86K 8.1 (no result: HCT116 PTEN-null, Fibroblast inh, HCT116 bCat-KO)
O=Cc1c(N2CCCCCC2)nc2ccccn2c1=O	none
COc1ccccc1-n1cnc(N)c1C(C)=O	none
Cc1sc2nc(C3CC3)nc(NCCNS(=O)(=O)c3ccccc3)c2c1C	H69AR growth 86K 22
CC(=O)Nc1ccc2nc(-c3ccc(Br)o3)[nH]c2c1	none (no result: H69AR growth 86K, HUVEC inhibit, Fibroblast inh)
Cn1cccc1Cc1nnc(SCC(=O)NCC2CCCO2)n1-c1ccc(F)cc1 (stereo not given)	none
COC(=O)[C@@H]1C[C@]2(OC(=O)c3ccccc3)C=CC(=O)C[C@@H]2N1C(=O)OCc1ccccc1	HCT116 PTEN-null 2.5, HCT116 bCat-KO 3.0 (no result: H69AR growth 86K, HUVEC inhibit, Fibroblast inh)
Cc1ccc(-c2nc3cc(Cl)ccc3o2)cc1	none
O=C(Nc1ccccc1)Nc1ccc2snnc2c1	H69AR growth 86K 13
CC(C)Oc1ccc(NC(=O)c2ccncc2)cc1	none
CC(C)(C)c1csc(NC(=O)c2ccc(Cl)s2)n1	none
Cc1cccc(Oc2ncnc3onc(C)c23)c1C	none (no result: H69AR growth 86K, HUVEC inhibit, Fibroblast inh)
COCCCNc1ncnc2c1cnn2-c1ccc(C)cc1C	none (no result: H69AR growth 86K, HUVEC inhibit, Fibroblast inh)
Cc1ccc(O)c(N=NC2=C(O)CC(C)(C)CC2=O)c1	HCT116 bCat-KO 4.4 (no result: H69AR growth 86K, HUVEC inhibit, Fibroblast inh)
COc1ccc(C)cc1NC(=O)c1cc2c(C)nc3ccccc3c2o1	none (no result: HCT116 PTEN-null, HCT116 bCat-KO)
